Only a selection was taken, and hits are over-represented in it overall.
ABCB6 inh MLPCN – inhibitors of human ABC transporter ABCB6; Q9NP58; K562-ABCB6 porphyrin accumulation, flow cytometry, 1 h; stronger effect = lower value; fluorescence ratio to DMSO, % at 10 µM; 0.19% of 360,000 active; AID 602162;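 active means fluorescence ratio to DMSO below 75%, the collection mean minus 3 SD; inconclusive means too few cells collected in the well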;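 further: signal is porphyrin accumulated inside mitochondria; lower ratio means ABCB6 inhibition with less porphyrin fluorescence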
Dynein cargo inh – dynein cargo transport inhibition; 3617.4 mouse cells, GR-EGFP nuclear translocation imaging; test concentration mostly 20 µM; stimulated with dexamethasone, 1 µM; stronger effect = lower value; z-score, hits read low; 0.47% of 220,000 active;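 active means plate z-score of nuclear minus cytoplasmic receptor signal below a set negative limit, without overly bright fluorescence or cell loss, cut at about -3.5 in these data, passing the limit was not always enough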;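 further: z-score of nuclear minus cytoplasmic ring GR-EGFP intensity difference per well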
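medium = tetracycline-free induction medium containing charcoal-stripped FBS | probe or stimulus = dexamethasone, 1.0 µM final | timing = 48 h induction, then 1 h compound, then 30 min agonist, 37 °C | detection = automated 10x imaging of fixed Hoechst-stained cells | read-out basis = nuclear versus cytoplasmic GR-EGFP signal, averaged per well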
pCIP destab – compounds decreasing mouse p/CIP protein stability; F442A p/CIP-EGFP cells, EGFP fluorescence, 16 h; decrease of EGFP signal, % at 10 µM; 0.01% of 290,000 active; AID 1984;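 active means EGFP signal decrease of at least 30% at 10 µM or well 3 SD below plate mean, unless failing retest; inactive means the rest, including hits failing retest or dose response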
V-ATPase pHluor – alters yeast V-ATPase proton transport | S. cerevisiae, pHLuorin cytosolic pH fluorescence | response, % at 10 µM | 0.37% of 350,000 active; in the data active means response mostly above about 7.3%, no sharp cut-off; inactive means mostly below about 5.4%; further: actives read high
Cl transport mod – modulates chloride dependent transport by human KCC2. 2.2% of 190,000 active. B-score of Tl+ flux slope (higher = more flux/activation; lower = inhibition) at 10 µM. KCC2 cells, thallium flux FluoZin-2 fluorescence. AID 1456. Q9H2X9;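 active means thallium flux slope and its plate-corrected score both differing from the plate sample mean at a set confidence after two filtering rounds, in either direction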;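 further: slope of fluorescence scaled to starting intensity during 10 to 20 s after thallium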
Target sequence (Q9H2X9 whole entry, looked up): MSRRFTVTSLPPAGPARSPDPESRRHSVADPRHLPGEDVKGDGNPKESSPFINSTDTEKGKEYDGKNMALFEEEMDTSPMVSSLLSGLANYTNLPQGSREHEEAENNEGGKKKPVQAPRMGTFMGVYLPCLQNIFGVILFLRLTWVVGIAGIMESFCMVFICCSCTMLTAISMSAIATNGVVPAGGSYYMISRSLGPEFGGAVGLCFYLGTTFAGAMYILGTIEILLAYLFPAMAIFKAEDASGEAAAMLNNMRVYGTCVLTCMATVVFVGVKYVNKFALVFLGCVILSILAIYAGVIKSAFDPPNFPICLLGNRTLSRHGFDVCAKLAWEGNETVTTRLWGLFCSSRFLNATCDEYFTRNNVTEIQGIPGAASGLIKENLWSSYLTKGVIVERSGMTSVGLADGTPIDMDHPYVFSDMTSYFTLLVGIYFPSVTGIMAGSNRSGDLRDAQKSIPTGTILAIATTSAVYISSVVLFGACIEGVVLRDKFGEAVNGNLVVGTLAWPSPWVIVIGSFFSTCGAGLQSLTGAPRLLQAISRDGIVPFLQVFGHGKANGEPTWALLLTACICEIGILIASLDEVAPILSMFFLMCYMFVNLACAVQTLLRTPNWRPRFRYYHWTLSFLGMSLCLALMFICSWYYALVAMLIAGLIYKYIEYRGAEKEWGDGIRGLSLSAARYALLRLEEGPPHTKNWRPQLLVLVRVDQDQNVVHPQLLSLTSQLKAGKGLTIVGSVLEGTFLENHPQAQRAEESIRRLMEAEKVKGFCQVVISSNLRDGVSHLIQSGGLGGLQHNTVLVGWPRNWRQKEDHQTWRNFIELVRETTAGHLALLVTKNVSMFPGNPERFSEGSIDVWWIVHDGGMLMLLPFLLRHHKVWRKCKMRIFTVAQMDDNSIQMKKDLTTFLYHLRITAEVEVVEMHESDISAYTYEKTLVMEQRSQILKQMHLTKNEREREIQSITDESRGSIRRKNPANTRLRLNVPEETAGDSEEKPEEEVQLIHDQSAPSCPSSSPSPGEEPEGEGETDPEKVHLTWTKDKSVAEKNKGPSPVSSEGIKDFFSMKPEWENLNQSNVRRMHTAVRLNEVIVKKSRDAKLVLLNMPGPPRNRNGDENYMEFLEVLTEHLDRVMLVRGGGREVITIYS
KCC2 sec1 – KCC2 (human) modulation, secondary assay; 15% of 3,700 active; normalised thallium flux (F/F0 slope) at 10 µM; HEK293-KCC2, thallium flux, FluoZin2 fluorescence; stronger effect = higher value; shares compounds with Cl transport mod;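 active means thallium flux slope above the same plate's solvent-only control mean plus 3 SD; inconclusive means the two replicate wells disagree; inactive means no significant difference from solvent-only control wells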
KCC2 bumet counter – thallium flux despite bumetanide block in KCC2 cells, secondary assay 3; shares compounds with Cl transport mod; HEK293-KCC2 + bumetanide/ouabain, thallium flux FluoZin2; stronger effect = higher value; normalized thallium flux at 10 µM; 49% of 3,700 active;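 active means thallium entry rate above the same plate's blocked-transporter control wells by more than 3 SD; inconclusive means the two repeat wells disagree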;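 further: raw slope of fluorescence over initial fluorescence between 10 and 20 s after thallium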
KCC2 sec2 – confirmation of human KCC2 transport modulators; 23% of 3,700 active; normalized thallium flux at 10 µM; HEK293-KCC2, thallium flux FluoZin2 fluorescence; actives lie on both sides; F/F0 rise rate, 10–20 s post-thallium; shares compounds with Cl transport mod; AID 1715;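 active means thallium flux slope more than 3 SD above or below the plate's solvent-only control mean, mostly below; inconclusive means the two repeat wells disagreed; inactive means no significant shift from solvent-only controls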
HEK293 Tl flux – counter-screen for KCC2 modulators: effect in parental HEK293 cells | thallium flux rate (normalised fluorescence) at 10 µM | thallium flux FluoZin2, ouabain; baseline-ratio fluorescence slope, 10–20 s after thallium | shares compounds with Cl transport mod | AID 1716 | 46% of 3,700 active;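 active means thallium flux rate significantly above the same plate's solvent-only control wells, beyond their mean plus 3 SD; inconclusive means the two replicate wells gave conflicting results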
KCC2 ouabain – KCC2 (human) modulation, ouabain retest; shares compounds with Cl transport mod; HEK293-KCC2, thallium flux FluoZin2 fluorescence; bidirectional: low = inhibitor, high = activator; raw Tl+ flux slope (below DMSO = inhibition, above = activation) at 10 µM; 48% of 3,700 active;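 active means thallium flux slope beyond 3 SD from same-plate DMSO control mean in most replicates, usually higher, sometimes lower; inconclusive means repeat tests gave conflicting results; inactive means no significant difference from controls in most replicates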;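 further: slope of initial-normalized fluorescence between seconds 10 and 20 after thallium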
HEK counter2 – acts in parental HEK cells, second KCC2 counter-screen | shares compounds with Cl transport mod | 33% of 3,700 active | thallium flux slope at 10 µM | AID 1718 | HEK293 parental, thallium flux FluoZin-2 fluorescence slope;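 active means thallium flux slope above the same plate's solvent-control mean plus 3 SD in both duplicate wells; inconclusive means duplicate wells that disagreed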;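 further: run without ouabain in cells lacking the KCC2 cotransporter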
Large screens that a line does not name were inactive (follow-up assays come after a bar, where shown).

COc1ccccc1C(=O)NC1CCN(C(=S)NCCc2ccccc2)CC1	Cl transport mod -3.08 | KCC2 sec1 inactive | KCC2 bumet counter inactive | KCC2 sec2 0.0249 | HEK293 Tl flux inactive | KCC2 ouabain inconclusive | HEK counter2 inactive
CCC1=NN2C(=N)/C(=C\c3cccn3-c3ccc(C)c(C)c3)C(=O)N=C2S1	Cl transport mod 7 | KCC2 sec1 inactive | KCC2 bumet counter 0.048 | KCC2 sec2 0.049 | HEK293 Tl flux 0.037 | KCC2 ouabain 0.042 | HEK counter2 0.034
CNS(=O)(=O)c1cccc(C(=O)OCC(=O)Nc2ccc(OC)cc2[N+](=O)[O-])c1	none
O=C(NC(=S)Nc1ccccc1[N+](=O)[O-])c1ccccc1	Cl transport mod 18 | KCC2 sec1 inactive | KCC2 bumet counter 0.037 | KCC2 sec2 inconclusive | HEK293 Tl flux 0.02 | KCC2 ouabain 0.035 | HEK counter2 0.021
COc1cccc(CC2CC(=O)N(CCc3ccc4c(c3)OCO4)C2=O)c1 (stereo not given)	none
NC(=S)NCc1cccnc1	Cl transport mod 4.8 | KCC2 sec1 inactive | KCC2 bumet counter inactive | KCC2 sec2 inactive | HEK293 Tl flux inactive | KCC2 ouabain inactive | HEK counter2 inactive
CC1CCCC(C)N1C(=O)COC(=O)c1cc(F)c(F)cc1Cl (stereo not given)	none (no result: Dynein cargo inh, pCIP destab, Cl transport mod)
CCCNC(=O)c1ccccc1NC(=O)COc1ccc(OC)cc1	Cl transport mod 6.5 | KCC2 sec1 inactive | KCC2 bumet counter inconclusive | KCC2 sec2 inactive | HEK293 Tl flux inactive | KCC2 ouabain inactive | HEK counter2 inactive
O=c1c2cc(Br)ccc2[nH]c(=S)n1Cc1ccccn1	Cl transport mod 35 | KCC2 sec1 inconclusive | KCC2 bumet counter 0.071 | KCC2 sec2 0.044 | HEK293 Tl flux 0.046 | KCC2 ouabain 0.057 | HEK counter2 0.021
C[C@@H]1CN([C@@H](C)CO)C(=O)CCCn2nncc2CO[C@H]1CN(C)S(=O)(=O)c1ccc(F)cc1	none (no result: Dynein cargo inh, pCIP destab, Cl transport mod)
Cc1cccc(Nc2nnc(SCC(=O)c3ccc(Br)s3)s2)c1C	Cl transport mod -4.3 | KCC2 sec1 inconclusive | KCC2 bumet counter inconclusive | KCC2 sec2 0.027 | HEK293 Tl flux inactive | KCC2 ouabain 0.011 | HEK counter2 inactive
Cc1ccc(S(=O)(=O)N2CCCCC2)cc1NC(=O)COC(=O)C1(C)CC1(Cl)Cl (stereo not given)	none (no result: Dynein cargo inh, pCIP destab, Cl transport mod)
CCn1c(=S)[nH]c2cc(Cl)ccc21	Cl transport mod 10 | KCC2 sec1 inconclusive | KCC2 bumet counter 0.024 | KCC2 sec2 inconclusive | HEK293 Tl flux 0.022 | KCC2 ouabain 0.031 | HEK counter2 0.019
Cc1ccc(-c2cc(C(=O)N/N=C/C=C/c3ccccc3)n[nH]2)s1	none
CN1C(=O)/C(=C/c2cccc([N+](=O)[O-])c2)C(=O)N1c1ccccc1	none (no result: Dynein cargo inh, Cl transport mod)
C[C@H](CO)N1C[C@H](C)[C@@H](CN(C)S(=O)(=O)c2ccc(-c3ccccc3)cc2)OCc2cn(nn2)CCCC1=O	none (no result: Dynein cargo inh, pCIP destab, Cl transport mod)
Cc1ccc2oc(C(=O)NCC(c3ccco3)N(C)C)c(C)c2c1 (stereo not given)	none (no result: Dynein cargo inh, Cl transport mod)
COc1ccc(CCNC(=O)C2CCCN(S(=O)(=O)c3cccc4nonc34)C2)cc1OC (stereo not given)	none (no result: Cl transport mod) | KCC2 sec1 inactive | KCC2 bumet counter inactive | KCC2 sec2 inactive | HEK293 Tl flux inactive | KCC2 ouabain inactive | HEK counter2 inactive

Assay outcomes as filed in PubChem BioAssay.
